Measurements as given in ChEMBL document CHEMBL4118192, “BET bromodomain ligands: Probing the WPF shelf to improve BRD4 bromodomain affinity and metabolic stability” (Bioorg Med Chem, 2018).

Key:
Format in all cases: functional
[1] = system: MCF7; assay: Growth inhibition of human MCF7 cells after 48 hrs by SRB assay; details: MCF7, 48 h
Method in brief: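 In-house assay. Cells were seeded into 96-well plates at a density for exponential growth and treated with a concentration range for 48 h. They were then fixed in 10% (w/v) TCA and stained with sulforhodamine B. The 50% growth-inhibitory concentration relative to control cells was calculated as the mean of three repeats ± standard deviation.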

[2] = system: CCRF-CEM; assay: Growth inhibition of human CCRF-CEM cells at 10 uM after 48 hrs by sulforhodamine B assay relative to control; details: read-out: GI
Method in brief: (§1)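 NCI-60 single-dose screen at 10 μM for 48 h. Percent growth inhibition was measured by sulforhodamine B staining of cellular protein.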

[3] = system: K562; assay: Growth inhibition of human K562 cells at 10 uM after 48 hrs by sulforhodamine B assay relative to control; details: K562, 48 h, read-out: GI; method in brief: as §1
[4] = system: MOLT-4; assay: Growth inhibition of human MOLT4 cells at 10 uM after 48 hrs by sulforhodamine B assay relative to control; details: MOLT-4, 48 h, read-out: GI
Method in brief: (§2)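 NCI-60 human cancer cell line screen, single-dose pass: cells exposed to 10 μM for 48 h. Cellular protein content read out by sulforhodamine B staining, and growth inhibition expressed relative to untreated control.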

[5] = system: HOP-62; assay: Growth inhibition of human HOP62 cells at 10 uM after 48 hrs by sulforhodamine B assay relative to control; details: HOP-62, 48 h, read-out: GI; method in brief: as §1
[6] = system: HOP-92; assay: Growth inhibition of human HOP92 cells at 10 uM after 48 hrs by sulforhodamine B assay relative to control; details: HOP-92, 48 h, read-out: GI; method in brief: as §1
[7] = system: NCI-H226; assay: Growth inhibition of human NCI-H226 cells at 10 uM after 48 hrs by sulforhodamine B assay relative to control; details: NCI-H226, 48 h, read-out: GI; method in brief: as §2
[8] = system: NCI-H322M; assay: Growth inhibition of human NCI-H322M cells at 10 uM after 48 hrs by sulforhodamine B assay relative to control; details: read-out: GI; method in brief: as §2
[9] = system: COLO 205; assay: Growth inhibition of human COLO205 cells at 10 uM after 48 hrs by sulforhodamine B assay relative to control; details: COLO 205, 48 h, read-out: GI; method in brief: as §1
[10] = system: KM12; assay: Growth inhibition of human KM12 cells at 10 uM after 48 hrs by sulforhodamine B assay relative to control; details: KM12, 48 h, read-out: GI; method in brief: as §1
[11] = system: SF-268; assay: Growth inhibition of human SF268 cells at 10 uM after 48 hrs by sulforhodamine B assay relative to control; details: SF-268, 48 h, read-out: GI; method in brief: as §2
[12] = system: SK-MEL-28; assay: Growth inhibition of human SK-MEL-28 cells at 10 uM after 48 hrs by sulforhodamine B assay relative to control; details: SK-MEL-28, 48 h, read-out: GI; method in brief: as §2
[13] = system: SK-MEL-5; assay: Growth inhibition of human SK-MEL-5 cells at 10 uM after 48 hrs by sulforhodamine B assay relative to control; details: SK-MEL-5, 48 h, read-out: GI; method in brief: as §2
[14] = system: OVCAR-8; assay: Growth inhibition of human OVCAR8 cells at 10 uM after 48 hrs by sulforhodamine B assay relative to control; details: OVCAR-8, 48 h, read-out: GI; method in brief: as §2
[15] = system: 786-0; assay: Growth inhibition of human 786-0 cells at 10 uM after 48 hrs by sulforhodamine B assay relative to control; details: 786-0, 48 h, read-out: GI; method in brief: as §1
[16] = system: SN12C; assay: Growth inhibition of human SN12C cells at 10 uM after 48 hrs by sulforhodamine B assay relative to control; details: read-out: GI; method in brief: as §2
[17] = system: TK-10; assay: Growth inhibition of human TK10 cells at 10 uM after 48 hrs by sulforhodamine B assay relative to control; details: TK-10, 48 h, read-out: GI
Method in brief: (§3)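 NCI-60 human cancer cell line screen, single dose of 10 μM for 48 h. Cellular protein content read by sulforhodamine B staining; growth inhibition expressed relative to untreated control.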

[18] = system: Hs-578T; assay: Growth inhibition of human Hs 578T cells at 10 uM after 48 hrs by sulforhodamine B assay relative to control; details: read-out: GI; method in brief: as §1
[19] = system: T47D; assay: Growth inhibition of human T47D cells at 10 uM after 48 hrs by sulforhodamine B assay relative to control; details: read-out: GI; method in brief: as §3
[20] = system: CCRF-CEM; assay: Growth inhibition of human CCRF-CEM cells after 48 hrs by sulforhodamine B assay
Method in brief: (§4)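 NCI-60 panel screen. Cells were exposed for 48 h at five concentrations between 10 nM and 100 μM. Cellular protein was read by sulforhodamine B staining, and GI50 and total growth inhibition (TGI) concentrations were derived.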

[21] = system: NCI-H322M; assay: Growth inhibition of human NCI-H322M cells after 48 hrs by sulforhodamine B assay
Method in brief: (§5)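 NCI-60 panel follow-up: five concentrations from 10 nM to 100 μM, 48 h exposure. Growth read by sulforhodamine B protein staining. GI50 derived from the concentration-response, with the concentration for total growth inhibition (TGI) also recorded when below 100 μM.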

[22] = system: NCI-H522; assay: Growth inhibition of human NCI-H522 cells after 48 hrs by sulforhodamine B assay; details: NCI-H522, 48 h; method in brief: as §5
[23] = system: COLO 205; assay: Growth inhibition of human COLO205 cells after 48 hrs by sulforhodamine B assay; details: COLO 205, 48 h; method in brief: as §4
[24] = system: HCT-116; assay: Growth inhibition of human HCT116 cells after 48 hrs by sulforhodamine B assay; details: HCT-116, 48 h; method in brief: as §4
[25] = system: SF-268; assay: Growth inhibition of human SF268 cells after 48 hrs by sulforhodamine B assay; details: SF-268, 48 h; method in brief: as §5
[26] = system: SF-539; assay: Growth inhibition of human SF539 cells after 48 hrs by sulforhodamine B assay; details: SF-539, 48 h; method in brief: as §5
[27] = system: SNB-19; assay: Growth inhibition of human SNB19 cells after 48 hrs by sulforhodamine B assay; details: SNB-19, 48 h; method in brief: as §5
[28] = system: SNB-75; assay: Growth inhibition of human SNB75 cells after 48 hrs by sulforhodamine B assay; details: SNB-75, 48 h; method in brief: as §5
[29] = system: SK-MEL-5; assay: Growth inhibition of human SK-MEL-5 cells after 48 hrs by sulforhodamine B assay; details: SK-MEL-5, 48 h; method in brief: as §5
[30] = system: UACC-257; assay: Growth inhibition of human UACC257 cells after 48 hrs by sulforhodamine B assay; details: UACC-257, 48 h
Method in brief: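 NCI-60 panel cells treated at five concentrations from 10 nM to 100 μM for 48 h. Read-out by sulforhodamine B protein stain. GI50 and total growth inhibition (TGI, if below 100 μM) taken from the concentration-response data.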

[31] = system: OVCAR-4; assay: Growth inhibition of human OVCAR4 cells after 48 hrs by sulforhodamine B assay; details: OVCAR-4, 48 h; method in brief: as §5
[32] = system: OVCAR-5; assay: Growth inhibition of human OVCAR5 cells after 48 hrs by sulforhodamine B assay; details: OVCAR-5, 48 h; method in brief: as §5
[33] = system: OVCAR-8; assay: Growth inhibition of human OVCAR8 cells after 48 hrs by sulforhodamine B assay; details: OVCAR-8, 48 h; method in brief: as §5
[34] = system: ACHN; assay: Growth inhibition of human ACHN cells after 48 hrs by sulforhodamine B assay; method in brief: as §4
[35] = system: DU-145; assay: Growth inhibition of human DU145 cells after 48 hrs by sulforhodamine B assay; details: DU-145, 48 h; method in brief: as §4

With `COc1ccccc1S(=O)(=O)Nc1ccc2c(c1)CN(C)C(=O)N2` the GI50 [1] was 1.5 µM, the inhibition of growth at 10 µM [2] was 51.1% and the inhibition of growth at 10 µM [3] was 71.4%. It also gave an inhibition of growth at 10 µM [4] of 61.6%, an inhibition of growth at 10 µM [5] of 55.7% and an inhibition of growth at 10 µM [6] of 97.6%. The inhibition of growth at 10 µM [7] was 37%, the inhibition of growth at 10 µM [8] was 57.1% and the inhibition of growth at 10 µM [9] was 61.6%. It also gave an inhibition of growth at 10 µM [10] of 55%, an inhibition of growth at 10 µM [11] of 27.1% and an inhibition of growth at 10 µM [12] of 51.1%. For the same compound, the inhibition of growth at 10 µM [13] was 59.5%, the inhibition of growth at 10 µM [14] was 43.8% and the inhibition of growth at 10 µM [15] was 27.3%. The inhibition of growth at 10 µM [16] was 46.8%, the inhibition of growth at 10 µM [17] was 82.7% and the inhibition of growth at 10 µM [18] was 66.3%. It also gave an inhibition of growth at 10 µM [19] of 68.6%, a GI50 [20] of 7.8 µM and a GI50 [21] of 6 µM. It also gave a GI50 [22] of 8.7 µM, a GI50 [23] of 3 µM and a GI50 [24] of 4.5 µM. The GI50 [25] was 28.8 µM, the GI50 [26] was 4.5 µM and the GI50 [27] was 4.8 µM. It also gave a GI50 [28] of 0.4 µM, a GI50 [29] of 6.3 µM and a GI50 [30] of 3.6 µM. For the same compound, the GI50 [31] was 6.3 µM, the GI50 [32] was 10.5 µM and the GI50 [33] was 9.1 µM. For the same compound, the GI50 [34] was 7.8 µM and the GI50 [35] was 28.8 µM.

Compound `Cc1noc(C)c1-c1cc(O)cc(C(O)c2ccccc2)c1` (stereo unspecified) has a GI50 [1] of 1.25 to 1.7 µM, an inhibition of growth at 10 µM [2] of 53.3% and an inhibition of growth at 10 µM [3] of 57.9%. The inhibition of growth at 10 µM [4] was 41.3%, the inhibition of growth at 10 µM [5] was 52.8% and the inhibition of growth at 10 µM [6] was 74.4%. It also gave an inhibition of growth at 10 µM [7] of 34.5%, an inhibition of growth at 10 µM [8] of 52.4% and an inhibition of growth at 10 µM [9] of 62.9%. For the same compound, the inhibition of growth at 10 µM [10] was 46.9%, the inhibition of growth at 10 µM [11] was 28.5% and the inhibition of growth at 10 µM [12] was 38.8%. The inhibition of growth at 10 µM [13] was 45.8%, the inhibition of growth at 10 µM [14] was 61.4% and the inhibition of growth at 10 µM [15] was 45.2%. It also gave an inhibition of growth at 10 µM [16] of 25.5%, an inhibition of growth at 10 µM [17] of 87.4% and an inhibition of growth at 10 µM [18] of 66.3%. It also gave an inhibition of growth at 10 µM [19] of 52.9%, a GI50 [20] of 14.8 µM and a GI50 [21] of 8.41 µM. The GI50 [22] was 27 µM, the GI50 [23] was 5.25 µM and the GI50 [24] was 7.08 µM. For the same compound, the GI50 [25] was 39.3 µM, the GI50 [26] was 4.56 µM and the GI50 [27] was 5.69 µM. It also gave a GI50 [28] of 0.423 µM, a GI50 [29] of 5.95 µM and a TGI [29] of 29.5 µM. It also gave a GI50 [30] of 4.66 µM, a GI50 [31] of 6.35 µM and a GI50 [32] of 31.8 µM. It also gave a GI50 [33] of 8.33 µM, a GI50 [34] of 4.76 µM and a GI50 [35] of 6.95 µM.
